Activity calls are given as the source filed them. The calls are words filed in the database; no cut-off is given here.
Key:
Monoglyceride lipase = target: T1, Monoglyceride lipase (Homo sapiens, UniProt Q99685); assay: Inhibition of MAGL in human U937 cells using 2-OG containing […] as substrate preincubated for 30 mins followed by substrate addition and measured after 15 mins by liquid scintillation spectroscopic method; format: cell-based
T1 sequence (Q99685 whole entry): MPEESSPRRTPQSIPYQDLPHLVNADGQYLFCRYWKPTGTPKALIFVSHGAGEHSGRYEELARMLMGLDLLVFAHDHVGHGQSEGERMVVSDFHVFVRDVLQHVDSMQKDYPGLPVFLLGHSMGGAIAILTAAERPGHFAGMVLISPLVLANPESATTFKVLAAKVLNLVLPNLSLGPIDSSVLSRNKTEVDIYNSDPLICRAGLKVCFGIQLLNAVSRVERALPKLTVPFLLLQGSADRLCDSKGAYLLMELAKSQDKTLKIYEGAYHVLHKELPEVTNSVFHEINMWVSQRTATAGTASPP
Summary of the method: (§1)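 U937 cell homogenate (100 µg) in 10 mM Tris-HCl, 1 mM EDTA, pH 8, 0.1% fatty acid-free BSA. Compound at 10 µM screening concentration, 30 min at 37 °C. FAAH: 100 nM AEA with 1 nM [³H]AEA tracer. MAGL: 1 µM 2-OG with 1 nM tritiated tracer. Both 15 min at 37 °C, stopped with CHCl₃:MeOH (1:1), aqueous phase counted.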

Cannabinoid receptor 1 [1] = target: T2, Cannabinoid receptor 1 (Homo sapiens, UniProt P21554); assay: Displacement of [3H]-CP55940 from human CB1 receptor expressed in CHO cell membranes after 90 mins
T2 sequence (P21554 whole entry): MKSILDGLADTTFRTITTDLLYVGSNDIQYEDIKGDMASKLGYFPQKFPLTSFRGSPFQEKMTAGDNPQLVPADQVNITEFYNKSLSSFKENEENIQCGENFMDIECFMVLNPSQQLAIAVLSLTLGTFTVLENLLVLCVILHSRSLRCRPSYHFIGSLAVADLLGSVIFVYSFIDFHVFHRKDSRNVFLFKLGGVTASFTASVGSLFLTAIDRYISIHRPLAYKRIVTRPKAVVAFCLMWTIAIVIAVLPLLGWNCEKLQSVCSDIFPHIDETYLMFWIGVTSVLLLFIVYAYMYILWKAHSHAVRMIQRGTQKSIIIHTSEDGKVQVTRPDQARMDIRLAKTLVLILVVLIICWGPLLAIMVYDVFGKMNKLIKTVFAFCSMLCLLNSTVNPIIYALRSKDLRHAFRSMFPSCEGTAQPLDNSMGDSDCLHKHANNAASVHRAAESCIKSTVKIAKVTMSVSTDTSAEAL

Homo sapiens = organism: Homo sapiens; assay: Selectivity ratio of Ki for human CB1 receptor to Ki for human CB2 receptor
Summary of the method: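 Membranes expressing hCB1 or hCB2 (stably transfected CHO) in 50 mM Tris-HCl, 2.5 mM EDTA, 5 mM MgCl₂, 0.5% fatty acid-free BSA, pH 7.4. Incubated with compound and 0.5 nM [³H]CP55,940 for 90 min at 30 °C. Nonspecific binding with 10 µM […]. GF/B filtration, radioactivity counted, Ki derived. Mean ± SD, at least 3 experiments in triplicate.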

Cannabinoid receptor 1 [2] = target: T2, Cannabinoid receptor 1; assay: Agonist activity at human CB1 receptor expressed in CHO cell membranes after 90 mins by [35S]GTPgammaS binding assay; format: functional, cell-based
Cannabinoid receptor 2 = Cannabinoid receptor 2 (Homo sapiens, UniProt P34972); assay: Agonist activity at human CB2 receptor expressed in CHO cell membranes after 90 mins by [35S]GTPgammaS binding assay relative to control; format: functional
Sequence of Cannabinoid receptor 2 (P34972 whole entry): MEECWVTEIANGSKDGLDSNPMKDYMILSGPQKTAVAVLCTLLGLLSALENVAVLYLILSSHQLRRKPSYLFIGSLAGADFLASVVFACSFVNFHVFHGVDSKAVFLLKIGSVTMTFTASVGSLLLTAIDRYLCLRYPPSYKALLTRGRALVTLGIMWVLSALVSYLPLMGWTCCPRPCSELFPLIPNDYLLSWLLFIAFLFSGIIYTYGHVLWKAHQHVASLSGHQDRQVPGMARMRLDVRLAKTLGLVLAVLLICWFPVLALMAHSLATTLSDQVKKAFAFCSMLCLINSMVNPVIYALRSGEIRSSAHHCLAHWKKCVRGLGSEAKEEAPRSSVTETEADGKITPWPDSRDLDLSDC
Summary of the method: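 Membranes (5 µg) of hCB2-expressing cells in 50 mM Tris-HCl, 3 mM MgCl₂, 0.2 mM EDTA, 100 mM NaCl, 0.5% fatty acid-free BSA, pH 7.4, with 10 µM GDP and 0.1 nM [³⁵S]GTPγS. Kept on ice, started by vehicle or compound, 90 min at 30 °C. Nonspecific binding with 10 µM GTPγS. Filtered on GF/B, radioactivity counted. At least three experiments in triplicate, mean ± SD.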

[3] = target: T3, Fatty-acid amide hydrolase 1 (Homo sapiens, UniProt O00519); assay: Inhibition of FAAH in human U937 cells using AEA containing [ethanolamine-1-3H]AEA as substrate preincubated for 30 mins followed by substrate addition and measured after 15 mins by liquid scintillation spectroscopic method; format: cell-based; summary of the method: as §1
T3 sequence (O00519 whole entry): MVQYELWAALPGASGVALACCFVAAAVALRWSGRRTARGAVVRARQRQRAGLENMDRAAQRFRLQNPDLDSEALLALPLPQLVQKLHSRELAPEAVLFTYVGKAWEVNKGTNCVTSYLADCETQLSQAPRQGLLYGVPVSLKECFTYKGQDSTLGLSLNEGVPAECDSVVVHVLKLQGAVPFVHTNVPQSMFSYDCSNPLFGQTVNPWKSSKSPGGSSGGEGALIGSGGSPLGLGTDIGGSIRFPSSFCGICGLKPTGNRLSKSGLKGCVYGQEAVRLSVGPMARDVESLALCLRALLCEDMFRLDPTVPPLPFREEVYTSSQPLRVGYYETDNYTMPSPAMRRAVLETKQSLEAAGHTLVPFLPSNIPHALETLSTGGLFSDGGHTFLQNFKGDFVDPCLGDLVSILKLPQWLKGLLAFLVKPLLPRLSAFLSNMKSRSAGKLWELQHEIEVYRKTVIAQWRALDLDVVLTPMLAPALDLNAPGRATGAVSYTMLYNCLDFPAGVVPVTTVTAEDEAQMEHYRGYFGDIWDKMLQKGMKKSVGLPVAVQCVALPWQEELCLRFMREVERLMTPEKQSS

[4] = target: T4, Lysophosphatidylserine lipase ABHD12 (Homo sapiens, UniProt Q8N2K0); assay: Inhibition of human ABHD12 expressed in HEK293 cells using 2-OG as substrate preincubated for 30 mins followed by substrate addition and measured after 5 mins by liquid scintillation spectroscopic method; format: cell-based
T4 sequence (Q8N2K0 whole entry): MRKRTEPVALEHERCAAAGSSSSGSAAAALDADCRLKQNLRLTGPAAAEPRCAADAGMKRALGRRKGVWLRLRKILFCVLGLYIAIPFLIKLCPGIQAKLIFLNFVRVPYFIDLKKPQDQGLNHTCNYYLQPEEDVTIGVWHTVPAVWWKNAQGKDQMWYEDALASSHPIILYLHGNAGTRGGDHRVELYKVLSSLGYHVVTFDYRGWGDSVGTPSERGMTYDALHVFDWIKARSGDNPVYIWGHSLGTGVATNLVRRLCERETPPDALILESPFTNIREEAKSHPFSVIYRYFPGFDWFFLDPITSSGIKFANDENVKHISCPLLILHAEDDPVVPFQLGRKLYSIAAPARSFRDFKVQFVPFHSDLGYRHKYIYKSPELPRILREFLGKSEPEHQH
Summary of the method: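 Homogenate (40 µg) of HEK293 cells stably transfected with hABHD6 or hABHD12, compound preincubated 30 min at 37 °C in […], 0.1% BSA, pH 7.6. DMSO vehicle; WWL70 10 µM or THL 20 µM as positive controls. 10 µM 2-OG added for 5 min at 37 °C, stopped with CHCl₃:MeOH. Aqueous phase counted; no-enzyme blanks and non-transfected HEK293 hydrolysis subtracted.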

U-937 [5] = assay: Inhibition of [ethanolamine-1-3H]AEA/unlabeled AEA uptake in human U937 cells preincubated for 15 mins followed by [ethanolamine-1-3H]AEA/unlabeled AEA addition and measured after 15 mins by scintillation counting method; format: functional, cell-based
Summary of the method: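 Intact U937 cells (0.5x10⁶ per sample) in RPMI, preincubated with compound for 15 min at 37 °C. Then 1 nM [ethanolamine-1-³H]AEA plus unlabeled AEA (final 100 nM) added for 15 min. Stopped by rapid filtration and ice-cold PBS/1% BSA washes, radioactivity counted. At least three experiments in triplicate, mean ± SD.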

U-937 [6] = assay: Cytotoxicity against human U937 cells assessed as decrease in cell viability at 0.6 to 40 uM after 48 hrs by MTT assay; format: functional, cell-based
Summary of the method: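 U251MG (EMEM, 10% FBS) or U937 (RPMI 1640, 10% FBS) cells plated at 4x10³/well for 24h, then exposed to compounds (0–40 µM) for 48 h at 37°C. MTT reduction, formazan read at 595 nm. Viability as % of untreated control. Five independent experiments in triplicate, mean ± SD, ANOVA with Bonferroni.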

| Compound | IC50 (Monoglyceride lipase) [nM] | Ki (Cannabinoid receptor 1 [1]) [nM] | Ratio Ki (Homo sapiens) | EC50 (Cannabinoid receptor 1 [2]) [nM] | Emax (Cannabinoid receptor 2) [%] | IC50 [3] [nM] | IC50 [4] [nM] | IC50 (U-937 [5]) [nM] | Activity (U-937 [6]) |
| --- | --- | --- | --- | --- | --- | --- | --- | --- | --- |
| Cc1c(Br)cn(Cc2ccc(F)cc2)c(=O)c1C(=O)NC1CCCCCC1 | > 10000 | 2.3 | 0.65 | 1.4 | 134 | 2300 | 2100 | 930 | Active |
| COc1ccc(-c2cn(Cc3ccc(F)cc3)c(=O)c(C(=O)NC3CCCCCC3)c2C)cc1 | > 10000 | 30.7 | 2 to 54 | 96 | 99 | 1300 | > 10000 | 280 | Active |
| Cc1c(Br)cnc(OCc2ccc(F)cc2)c1C(=O)NC1CCCCCC1 | > 10000 | 113 | 0.18 | 182 | 125 | > 10000 | > 10000 | 620 | Active |
